In experiment [1] the target is T1, Prostaglandin E synthase (Homo sapiens) (UniProt O14684).
T1 sequence (whole entry): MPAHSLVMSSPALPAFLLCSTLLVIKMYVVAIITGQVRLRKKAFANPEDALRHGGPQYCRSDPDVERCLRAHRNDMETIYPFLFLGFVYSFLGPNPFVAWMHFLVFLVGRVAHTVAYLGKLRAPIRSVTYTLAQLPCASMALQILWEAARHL
As to the kind of experiment: Inhibition of human recombinant mPGES-1 in assessed as conversion of PGH2 into PGE2 at 1 uM at 20 degC after 5 mins by HPLC-UV analysis. The method, boiled down:
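Commercial microsomal human recombinant mPGES-1, diluted about 1:200 in phosphate buffer (50 mM sodium phosphate, 100 mM NaCl, 20% glycerol, pH 7.2). Compound in DMSO added to Tris buffer (50 mM, pH 7.2) with freshly dissolved 2.5 mM reduced glutathione, 5 min, then enzyme, 5 min preincubation at room temperature. PGH2 started reaction, 5 min at room temperature. PGE2 measured by online SPE-HPLC-UV at 195 nm. Reference incubations without enzyme gave non-enzymatic PGE2.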

Experiment [2] concerns the target T1, Prostaglandin E synthase (Homo sapiens). The experiment in a line: Inhibition of mPGES-1 in human A549 cell microsomes assessed as conversion of PGH2 into PGE2 at 3.3 uM at 0 degC after 5 mins by HPLC-UV analysis. The following applies: Microsome. The method, boiled down: (§1)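 Enzyme source was microsomes from A549 cells. Compound was incubated with PGH2 substrate for 5 min at 0 °C. PGE2 formation was monitored by online solid phase extraction HPLC with UV detection. Values are means of at least two independent determinations.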

Experiment [3] addresses T2, Prostaglandin E synthase (Homo sapiens, UniProt O14684).
T2 sequence (O14684 whole entry): T1 sequence (whole entry)
The experiment in a line: Inhibition of mPGES-1. In short, it runs like this:
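PGH2 was the substrate, and reactions ran for 5 min. One version used microsomes from A549 cells at 0 °C. The other used commercial microsomes containing human recombinant mPGES-1, at 20 °C or room temperature, in 50 mM Tris pH 7.2 with 2.5 mM GSH. PGE2 formed was measured by online solid-phase extraction HPLC with UV detection.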

For experiment [4], the target named is T2, Prostaglandin E synthase. As to the kind of experiment: Inhibition of human recombinant mPGES-1 in assessed as conversion of PGH2 into PGE2 at 20 degC after 5 mins by HPLC-UV analysis. The method, boiled down:
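Commercial microsomal human recombinant mPGES-1, diluted about 1:200 in phosphate buffer (50 mM sodium phosphate, 100 mM NaCl, 20% glycerol, pH 7.2). Compound in DMSO added to Tris buffer (50 mM, pH 7.2) with freshly dissolved 2.5 mM reduced glutathione, 5 min, then enzyme, 5 min preincubation at room temperature. PGH2 started reaction, 5 min at room temperature.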

Experiment [5] has as its target T2, Prostaglandin E synthase. The experiment in a line: Inhibition of mPGES-1 in human A549 cell microsomes assessed as conversion of PGH2 into PGE2 at 0 degC after 5 mins by HPLC-UV analysis. More on the design: species or system Microsome. The method, boiled down:
as §1

In experiment [6] the target is T1, Prostaglandin E synthase (Homo sapiens). As to the kind of experiment: Inhibition of human recombinant mPGES-1 in assessed as conversion of PGH2 into PGE2 at 10 uM at 20 degC after 5 mins by HPLC-UV analysis in presence of 0.1% Triton X-100. The method, boiled down: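 Human recombinant mPGES-1 microsomes in Tris buffer (50 mM, pH 7.2) containing 2.5 mM glutathione, with 0.1% Triton X-100 added. Compound in DMSO, 5 min preincubation with enzyme at room temperature, then PGH2 substrate, 5 min reaction at 20 °C. PGE2 formed was quantified by online solid phase extraction HPLC with UV detection.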

Our source for the inhibition and IC50 values is ChEMBL document CHEMBL1933057, “Pyrrole alkanoic acid derivatives as nuisance inhibitors of microsomal prostaglandin E2 synthase-1” (Eur J Med Chem, 2012).

For orientation: inhibition means the change of the read-out against control, counted positive when it falls. A word on the IC50: it is the concentration at which inhibition is half-maximal.

Activity calls are given as the source filed them. The calls are words filed in the database; no cut-off is given here.

Take `CCCCCCCCCCCC(=O)c1c(C)[nH]c(CCC(=O)O)c1C`: the inhibition in experiment [1] came out at 38%.
On the same count and under the same terms, for `CCCCCCCCCCCC(=O)c1c(C)c(C(=O)O)n(-c2ccccc2)c1C` the value was 99%; for `CCCCCCCCCCCC(=O)c1c(C)c(CCCC(=O)O)n(C)c1C`, 70%.
Same read-out and setting: under `CCCCCCCCCCCC(=O)c1c(C)c(CCC(N)=O)n(C)c1C` stands 39%; under `CCCCCCCCCCCC(=O)c1c(C)c(CCC(=O)NS(=O)(=O)c2ccccc2)n(C)c1C`, 77%; under `CCCCCCCCCCCC(=O)c1c(C)c(CCC(=O)O)n(Cc2ccc(Cl)cc2)c1C`, 78%.
On the same count and under the same terms, under `CCCCCCCCCCCC(=O)c1c(C)c(CCC#N)n(C)c1C` stands 22%; under `Cc1c(C(=O)Cc2ccc(-c3ccccc3)cc2)c(C)n(C)c1CCC(=O)O`, “inactive”; under `CCCCCCCCCCCC(=O)c1c(C)c(CC(=O)O)n(-c2ccccc2)c1C`, 23%.
As to `CCCCCCCCCCCCCC(=O)c1c(C)c(CCC(=O)O)n(C)c1C`, the inhibition in experiment [1] was 91%; in experiment [2], 63%.
In the case of `CCCCCCCCCCCC(=O)c1cc(CCC(=O)O)n(C)c1`, the inhibition result in experiment [1] is “inactive”.
Take `Cc1c(C(=O)c2ccccc2)c(C)n(C)c1CCC(=O)O`: the inhibition result in experiment [1] and in experiment [2] was “inactive” throughout.
For the molecule `CCCCCCCCCCCC(=O)c1c(C)[nH]c(CC(=O)O)c1C`, the inhibition in experiment [1] stood at 17%.
`CCCCCCCCCCCC(=O)c1c(C)c(CCC(=O)O)n(Cc2ccc(C(N)=O)cc2)c1C`: the inhibition in experiment [1] is 28%.
On to `CCCCCCCCCCCC(=O)c1c(C)c(CCC(=O)O)n(C)c1C`, for which the results for the inhibition in experiment [1] and in experiment [2] were 54% and 74%, respectively. Moreover, the values for the concentration for half-maximal inhibition (IC50) against Prostaglandin E synthase [3], on Prostaglandin E synthase [4] and at Prostaglandin E synthase [5] were 800 nM, 670 nM and 800 nM, respectively. For the same molecule, in experiment [6], the inhibition entry is “inactive”.
`CCCCCCCCCCCC(=O)c1c(-c2ccccc2)c(CCC(=O)O)n(Cc2ccccc2)c1C`: the inhibition in experiment [1] came out at 64%.
Same read-out and setting: for `CCCCCCCCCCCC(=O)c1c(C)c(C(=O)O)n(Cc2ccccc2)c1C` the value was 65%.
The same measure, in the same setting: for `CCCCCCCCCCCC(=O)c1c(C)[nH]c(C(=O)O)c1C` the value was 62%.
Same read-out and setting: under `CCCCCCCCCCCC(=O)c1c(C)c(CCC(=O)NN)n(C)c1C` stands 35%.
For `CCCCCCCCCCCC(=O)c1c(C)c(CCC(=O)NS(C)(=O)=O)n(C)c1C`, the inhibition in experiment [1] is 52%. For the same molecule, at Prostaglandin E synthase [4], the IC50 amounted to 600 nM. Besides, in experiment [6], the inhibition result is “inactive”.
In the case of `CCCCCCCCCCCC(=O)c1c(C)c(CCC(=O)O)n(Cc2ccc(C)cc2)c1C`, the inhibition in experiment [1] was 52%.
Regarding `CCCCCCCCCCCC(=O)c1c(C)c(CC(=O)O)n(C)c1C`, in experiment [1], the inhibition turned out to be 22%.
For `CCCCCCCCCCCC(=O)c1c(C)c(CCC(=O)O)n(Cc2ccc(C(=O)O)cc2)c1C`, the inhibition in experiment [1] came out at 27%.
As for `CCCCCCCOc1cccc(C(=O)c2c(C)c(CCC(=O)O)n(C)c2C)c1`, the inhibition entry in experiment [1] is “inactive”. Also, the inhibition in experiment [2] came to 67%.
With `CCCCCCCCCCCC(=O)c1cc(C(=O)O)n(C)c1`, the inhibition result in experiment [1] was “inactive”.
Still for that read-out and setting: for `CCCCCCCCCCCC(=O)c1c(C)c(CCC(=O)O)n(Cc2ccccc2)c1C` the value was 62%; for `CCCCCCCCCCCC(=O)c1c(C)c(CCC(=O)O)n(Cc2ccc(O)cc2)c1C`, 53%.
With `CCCCCCCCCCCC(=O)c1c(C)c(C(=O)O)n(C)c1C`, the inhibition in experiment [1] is 59%.
For `Cc1c(C(=O)c2cccc3ccccc23)c(C)n(C)c1CCC(=O)O`, the inhibition entry in experiment [1] and in experiment [2] was “inactive” each time.
Regarding `CCCCCCCCCCCCc1c(C)c(C(=O)O)n(C)c1C`, the inhibition in experiment [1] came out at 37%.
`Cc1c(C(=O)c2ccc(-c3ccccc3)cc2)c(C)n(C)c1CCC(=O)O`: the inhibition entry in experiment [1] and in experiment [2] was “inactive” each time.
`CCCCCCCCCCCCCCCC(=O)c1c(C)c(CCC(=O)O)n(C)c1C`: the figures for the inhibition in experiment [1] and in experiment [2] were 97% and 35%, respectively.
At Prostaglandin E synthase [3], `CS(=O)(=O)Nc1ccc([N+](=O)[O-])cc1OC1CCCCC1` [NS-398] showed a half-maximal inhibitory concentration (IC50) of 10000 nM.
As to `CCCCCCCCOc1ccccc1C(=O)c1c(C)c(CCC(=O)O)n(C)c1C`, the inhibition result in experiment [1] was “inactive”. Besides, the inhibition in experiment [2] is 23%.
Regarding `CCCCCCCCCCCC(=O)c1c(C)c(CC(=O)O)n(Cc2ccccc2)c1C`, the inhibition in experiment [1] came out at 35%.
For the molecule `CCCCCCCCCCCC(=O)c1c(C)c(CCC(=O)O)n(-c2ccccc2)c1C`, in experiment [1], the inhibition is 65%.
In the case of `CCCCCCC(Sc1nc(Cl)cc(NCc2ccc(-c3ccccc3)cc2)n1)C(=O)O` (stereo not drawn), in experiment [6], the inhibition entry is “inactive”.
In the case of `CCCCCCCCCCCC(=O)c1c(-c2ccccc2)c(CCC(=O)O)n(C)c1C`, the inhibition in experiment [1] was 90%. Besides, the concentration for half-maximal inhibition (IC50) on Prostaglandin E synthase [4] is 140 nM. Also, the inhibition entry in experiment [6] was “inactive”.
For the molecule `Cc1c(C(=O)c2ccc3ccccc3c2)c(C)n(C)c1CCC(=O)O`, the inhibition entry in experiment [1] and in experiment [2] was “inactive” in each case.
As for `CCCCCCOc1ccc(C(=O)c2c(C)c(CCC(=O)O)n(C)c2C)cc1`, the results for the inhibition in experiment [1] and in experiment [2] were 32% and 64%, respectively.
For the molecule `CCCCCCCCCCCC(=O)c1cc(CC(=O)O)n(C)c1`, in experiment [1], the inhibition entry is “inactive”.
Take `CCCCCCCCCC(=O)c1c(C)c(CCC(=O)O)n(C)c1C`: in experiment [1], the inhibition entry is “inactive”. The inhibition in experiment [2] is 62%.
The like results for `CCCCCCC(=O)c1c(C)c(CCC(=O)O)n(C)c1C` were, in that order, “inactive” and “inactive”.
On the same counts, the results for `Cc1c(C(=O)CCc2ccccc2)c(C)n(C)c1CCC(=O)O` are “inactive” and “inactive”.
`CCCCCCCCCCCC(=O)c1c(C)c(CCC(=O)O)n(Cc2ccc(OC)cc2)c1C`: the inhibition in experiment [1] was 72%.
Consider `CCCCCCCC(=O)c1c(C)c(CCC(=O)O)n(C)c1C`, for which the inhibition result in experiment [1] is “inactive”. In addition, the inhibition in experiment [2] was found to be 55%.
With `CC(C)c1ccc2c(c1)c(SC(C)(C)C)c(CC(C)(C)C(=O)O)n2Cc1ccc(Cl)cc1`, the inhibition in experiment [6] came to 75%.
As to `CCCC(=O)c1c(C)c(CCC(=O)O)n(C)c1C`, the inhibition entry in experiment [1] and in experiment [2] was “inactive” in each case.
Take `CCCCCCCCCCCCCCCCCC(=O)c1c(C)c(CCC(=O)O)n(C)c1C`: the inhibition in experiment [1] is 97%. In experiment [2], the inhibition result was “inactive”.
